The text below walks through data of ChEMBL document CHEMBL4033702, “Challenges in the development of an M4 PAM preclinical candidate: The discovery, SAR, and in vivo characterization of a series of 3-aminoazetidine-derived amides” (Bioorg Med Chem Lett, 2017).

The target of data set [1] is T1, Muscarinic acetylcholine receptor M4 (Homo sapiens, UniProt P08173).
T1 sequence (P08173 whole entry): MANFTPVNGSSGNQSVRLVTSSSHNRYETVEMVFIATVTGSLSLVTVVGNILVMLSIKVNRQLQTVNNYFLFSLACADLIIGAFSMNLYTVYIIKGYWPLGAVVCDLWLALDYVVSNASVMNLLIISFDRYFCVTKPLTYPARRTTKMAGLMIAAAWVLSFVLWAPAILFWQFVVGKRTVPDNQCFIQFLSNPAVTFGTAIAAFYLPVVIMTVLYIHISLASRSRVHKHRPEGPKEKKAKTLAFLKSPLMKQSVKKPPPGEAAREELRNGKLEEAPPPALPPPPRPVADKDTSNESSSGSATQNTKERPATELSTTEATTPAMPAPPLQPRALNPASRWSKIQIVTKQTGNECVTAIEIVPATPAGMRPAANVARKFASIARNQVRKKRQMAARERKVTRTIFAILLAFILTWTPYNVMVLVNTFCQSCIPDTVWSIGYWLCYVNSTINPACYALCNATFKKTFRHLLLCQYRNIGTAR
In words: Positive allosteric modulation of human M4 receptor expressed in CHO cells co-expressing Gqi5 assessed as increase in acetylcholine-induced calcium mobilization. A general note: Calcium assays in cells follow changes in intracellular calcium, usually with a dye or a luminescent sensor.

The target in data set [2] is T2, Muscarinic acetylcholine receptor M4 (Homo sapiens) (UniProt P08173).
T2 sequence (whole entry): T1 sequence (P08173 whole entry)
Description: Positive allosteric modulation of human M4 receptor expressed in CHO cells co-expressing Gqi5 assessed as increase in acetylcholine-induced calcium mobilization relative to acetylcholine. It counts as functional, cell-based. An outline of the steps:
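Calcium mobilization in CHO cells stably co-expressing hM4 and Gqi5, tested in the presence of a fixed EC20 concentration of acetylcholine. Values are means of three independent experiments, each run in triplicate.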

The next data set has as its target Cytochrome P450 3A4 (Homo sapiens, UniProt P08684). In words: Inhibition of CYP3A4 (unknown origin). The class given is ADME.
Data set [3] deals with T3, Cytochrome P450 2D6 (Homo sapiens, UniProt P10635). In words: Inhibition of CYP2D6 (unknown origin). The class given is ADME.
Data set [4] addresses T4, Cytochrome P450 2C9 (Homo sapiens, UniProt P11712). Description: Inhibition of CYP2C9 (unknown origin). It counts as ADME.
The test system of data set [5] is Rattus norvegicus. Description: Reversal of amphetamine-induced hyperlocomotion in Sprague-Dawley rat at 3 mg/kg, po pretreated 30 mins post habituation in the chamber followed by amphetamine injection after 30 mins measured after 60 mins. The class given is functional. An outline of the steps:
(§1)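 Male Sprague-Dawley rats, n = 6–24 per dose group, were habituated in the chamber for 30 min. The compound or vehicle (10% tween-80 in water, v/v) was then given orally. Amphetamine 0.75 mg/kg was injected subcutaneously 30 min later. Total ambulations over t = 60–120 min gave % reversal of AHL, reported as mean ± SEM.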

Data set [6] concerns the target T5, Muscarinic acetylcholine receptor M4 (Rattus norvegicus) (UniProt P08485).
T5 sequence (whole entry): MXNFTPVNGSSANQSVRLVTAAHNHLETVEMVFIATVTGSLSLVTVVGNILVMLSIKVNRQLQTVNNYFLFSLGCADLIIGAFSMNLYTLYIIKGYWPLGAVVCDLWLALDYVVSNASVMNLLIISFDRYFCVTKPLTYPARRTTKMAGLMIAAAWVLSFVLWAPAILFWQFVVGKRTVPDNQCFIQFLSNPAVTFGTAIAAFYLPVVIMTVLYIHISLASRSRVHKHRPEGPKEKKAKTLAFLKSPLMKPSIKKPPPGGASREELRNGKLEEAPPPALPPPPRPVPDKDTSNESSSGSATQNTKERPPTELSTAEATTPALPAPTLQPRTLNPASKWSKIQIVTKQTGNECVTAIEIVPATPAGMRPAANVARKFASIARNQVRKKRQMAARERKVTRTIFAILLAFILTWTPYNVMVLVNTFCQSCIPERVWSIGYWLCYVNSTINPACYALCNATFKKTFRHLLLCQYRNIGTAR
In words: Activity at rat M4 receptor assessed as acetylcholine-induced calcium mobilization. It counts as functional. An outline of the steps:
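Ca2+ mobilization read-out. Acetylcholine concentration-response curves were run in the presence of the PAM to measure the fold-shift. An operational model was fitted to derive the PAM's affinity (KB) and cooperativity (αβ).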

Data set [7] deals with Rattus norvegicus. Description: Reversal of amphetamine-induced hyperlocomotion in Sprague-Dawley rat at 0.03 mg/kg, po pretreated 30 mins post habituation in the chamber followed by amphetamine injection after 30 mins measured after 60 mins. It counts as functional. In a few lines:
as §1

Data set [8] relates to Rattus norvegicus. In words: Reversal of amphetamine-induced hyperlocomotion in Sprague-Dawley rat at 0.1 mg/kg, po pretreated 30 mins post habituation in the chamber followed by amphetamine injection after 30 mins measured after 60 mins. It counts as functional. An outline of the steps:
as §1

The test system of another data set is Salmonella typhimurium. In words: Mutagenicity in Salmonella typhimurium by Ames test. The class given is toxicity. Particulars: salmonella enterica subsp. enterica serovar typhimurium. On the technique in general: The Ames test uses bacterial strains that need an amino acid and regain growth without it when mutated back.
Data set [9] has as its target Sodium-dependent dopamine transporter (Homo sapiens, UniProt Q01959). Description: Displacement of [3H]BTCP from human recombinant dopamine transporter expressed in CHO cells. It counts as cell-based.
A further data set addresses Cytochrome P450 2C19 (Homo sapiens, UniProt P33261). Description: Inhibition of CYP2C19 (unknown origin). It counts as ADME.
Data set [10] concerns the target T3, Cytochrome P450 2D6. Description: Time-dependent inhibition of CYP2D6 (unknown origin). It counts as ADME.
Data set [11] concerns the target T4, Cytochrome P450 2C9. Description: Time-dependent inhibition of CYP2C9 (unknown origin). It counts as ADME.
For data set [12], the system named is Rattus norvegicus. Description: Volume of distribution at steady state in iv or po dosed Sprague-Dawley rat. The class given is ADME, organism-based. Particulars: in vivo; call rule not given here. An outline of the steps:
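IV and PO pharmacokinetics in male Sprague-Dawley rats, n = 1–3. The oral dose was a 2–3 mg/kg solution. Plasma clearance, Vss and oral bioavailability were determined.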

The nature of data set [13]: Kinetic solubility of the compound in FaSSIF at pH 6.5 measured after 1 hr. The class given is physicochemical. Particulars: read-out: Kinetic_solubility.
A short description of data set [14]: Aqueous solubility of the compound at pH 7.4. It counts as physicochemical. Conditions: buffer.
The subject of data set [15] is Brain. Description: Drug level in Sprague-Dawley rat brain at 0.1 mg/kg, po. Conditions: in vivo, read-out: Drug uptake. The class given is ADME, organism-based.
Data set [16] relates to Brain. Description: Drug level in Sprague-Dawley rat brain at 0.3 mg/kg, po. It counts as ADME, organism-based. Particulars: in vivo, read-out: Drug uptake.
The subject of data set [17] is Brain. In words: Drug level in Sprague-Dawley rat brain at 1 mg/kg, po. The class given is ADME, organism-based. Particulars: in vivo, read-out: Drug uptake.
Data set [18] has as its system Rattus norvegicus. In words: Reversal of amphetamine-induced hyperlocomotion in po dosed Sprague-Dawley rat pretreated 30 mins post habituation in the chamber followed by amphetamine injection after 30 mins measured after 60 mins. The class given is functional. Conditions: read-out: MED. An outline of the steps:
as §1

≈ marks a conversion by molar mass, not a printed value.

T4 sequence (P11712 whole entry): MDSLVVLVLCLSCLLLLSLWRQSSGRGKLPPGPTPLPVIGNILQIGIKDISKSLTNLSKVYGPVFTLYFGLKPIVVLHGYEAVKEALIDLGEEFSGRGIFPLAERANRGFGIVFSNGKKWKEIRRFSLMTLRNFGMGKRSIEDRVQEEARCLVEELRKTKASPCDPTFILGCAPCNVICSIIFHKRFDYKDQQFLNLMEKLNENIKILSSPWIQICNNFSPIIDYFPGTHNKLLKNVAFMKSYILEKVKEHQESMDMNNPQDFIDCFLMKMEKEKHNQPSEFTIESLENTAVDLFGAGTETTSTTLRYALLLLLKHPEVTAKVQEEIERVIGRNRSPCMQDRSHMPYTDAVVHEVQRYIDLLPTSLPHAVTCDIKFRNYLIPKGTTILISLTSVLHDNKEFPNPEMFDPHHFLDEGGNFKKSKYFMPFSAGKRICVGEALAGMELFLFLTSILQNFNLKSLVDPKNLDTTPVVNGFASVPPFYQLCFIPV
T3 sequence (P10635 whole entry): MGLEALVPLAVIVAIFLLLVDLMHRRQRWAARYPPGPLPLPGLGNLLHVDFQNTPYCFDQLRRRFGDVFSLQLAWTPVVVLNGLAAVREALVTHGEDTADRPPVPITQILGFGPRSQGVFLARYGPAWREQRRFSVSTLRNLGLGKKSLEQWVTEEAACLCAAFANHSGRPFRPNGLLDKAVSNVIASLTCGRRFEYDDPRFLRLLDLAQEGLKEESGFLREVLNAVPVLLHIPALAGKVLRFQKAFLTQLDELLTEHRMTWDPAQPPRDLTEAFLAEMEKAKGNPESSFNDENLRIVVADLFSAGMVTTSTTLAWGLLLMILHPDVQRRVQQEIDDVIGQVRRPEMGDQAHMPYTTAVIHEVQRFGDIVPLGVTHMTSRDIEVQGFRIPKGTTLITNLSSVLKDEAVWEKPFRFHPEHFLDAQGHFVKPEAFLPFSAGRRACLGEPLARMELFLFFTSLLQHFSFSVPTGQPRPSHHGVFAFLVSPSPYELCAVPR
Sequence of Cytochrome P450 3A4 (P08684 whole entry): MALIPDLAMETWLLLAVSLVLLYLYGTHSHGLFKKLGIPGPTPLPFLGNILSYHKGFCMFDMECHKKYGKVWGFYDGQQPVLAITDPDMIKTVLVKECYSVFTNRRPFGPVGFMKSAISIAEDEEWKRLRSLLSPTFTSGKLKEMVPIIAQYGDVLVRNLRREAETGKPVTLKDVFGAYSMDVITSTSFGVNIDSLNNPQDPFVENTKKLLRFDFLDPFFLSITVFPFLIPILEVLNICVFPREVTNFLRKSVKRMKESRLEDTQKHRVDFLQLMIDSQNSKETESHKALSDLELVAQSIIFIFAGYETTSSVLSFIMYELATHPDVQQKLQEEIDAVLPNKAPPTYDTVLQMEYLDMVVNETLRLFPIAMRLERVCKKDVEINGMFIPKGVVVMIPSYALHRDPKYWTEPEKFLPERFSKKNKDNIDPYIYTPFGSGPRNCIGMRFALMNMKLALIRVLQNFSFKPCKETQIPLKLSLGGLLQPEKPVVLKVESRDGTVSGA
Sequence of Sodium-dependent dopamine transporter (Q01959 whole entry): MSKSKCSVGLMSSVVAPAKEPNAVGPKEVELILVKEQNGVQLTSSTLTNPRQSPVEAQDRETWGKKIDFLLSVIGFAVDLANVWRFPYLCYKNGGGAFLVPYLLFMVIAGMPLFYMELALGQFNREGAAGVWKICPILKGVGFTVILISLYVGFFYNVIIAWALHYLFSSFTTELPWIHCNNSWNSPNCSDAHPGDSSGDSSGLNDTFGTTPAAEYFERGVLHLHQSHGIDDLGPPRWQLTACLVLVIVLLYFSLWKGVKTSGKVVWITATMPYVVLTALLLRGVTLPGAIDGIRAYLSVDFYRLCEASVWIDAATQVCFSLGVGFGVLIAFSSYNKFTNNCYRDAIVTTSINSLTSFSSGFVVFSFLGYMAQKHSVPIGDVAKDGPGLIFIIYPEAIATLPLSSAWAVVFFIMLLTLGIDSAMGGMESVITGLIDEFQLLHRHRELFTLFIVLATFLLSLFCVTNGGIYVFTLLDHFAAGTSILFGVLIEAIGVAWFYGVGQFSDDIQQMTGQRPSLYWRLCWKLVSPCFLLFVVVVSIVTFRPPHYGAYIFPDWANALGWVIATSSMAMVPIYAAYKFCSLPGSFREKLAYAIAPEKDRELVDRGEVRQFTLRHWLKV
Sequence of Cytochrome P450 2C19 (P33261 whole entry): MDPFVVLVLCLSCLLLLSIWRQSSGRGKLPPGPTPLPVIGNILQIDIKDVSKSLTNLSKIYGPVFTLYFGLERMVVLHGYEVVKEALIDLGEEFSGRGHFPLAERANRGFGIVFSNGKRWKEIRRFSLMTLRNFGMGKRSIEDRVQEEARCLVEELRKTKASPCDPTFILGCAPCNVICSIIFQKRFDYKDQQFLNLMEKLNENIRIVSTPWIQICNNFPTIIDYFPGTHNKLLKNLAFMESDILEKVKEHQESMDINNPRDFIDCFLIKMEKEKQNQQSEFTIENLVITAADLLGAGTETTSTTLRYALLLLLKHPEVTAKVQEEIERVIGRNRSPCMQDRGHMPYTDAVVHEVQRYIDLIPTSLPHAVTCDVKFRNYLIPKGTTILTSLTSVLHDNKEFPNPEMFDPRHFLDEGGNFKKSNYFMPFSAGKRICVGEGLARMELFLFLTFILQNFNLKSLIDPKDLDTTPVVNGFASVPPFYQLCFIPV

A word on the EC50: it is the midpoint of the concentration-response curve. A word on the IC50: it is the point on the concentration scale where inhibition reaches its midpoint. As usually defined, the solubility is how much of the substance goes into solution per volume. `Cc1nnc2sc(C(=O)NC3CN(c4cccc(F)c4F)C3)c(N)c2c1C`: in data set [1], the half-maximal effective concentration (EC50) stood at 0.019 µM. The %max in data set [2] amounted to 88%. The IC50 at Cytochrome P450 3A4 is 11 µM; against Cytochrome P450 2D6 [3] it was 14 µM; at Cytochrome P450 2C9 [4] it was 3.8 µM; in data set [9], 0.45 µM; against Cytochrome P450 2C19 it was 6.3 µM. In addition, the Activity was 74% in the data set with Rattus norvegicus [5], 18% in the data set with Rattus norvegicus [7], 24% in the data set on Rattus norvegicus [8] and “Non-Toxic” in the data set on Salmonella typhimurium. Also, in data set [6], the Kb worked out at 0.12 µM. Also, the TDI result on Cytochrome P450 2D6 [10] and at Cytochrome P450 2C9 [11] was “Not Active” in each case. In addition, in the data set with Rattus norvegicus [12], the Vdss turned out to be 0.67 L/kg. Moreover, the solubility kinetic at 1 h in [13] came to 0.015 mg/mL (≈ 38.5 µM). For the same compound, in [14], the solubility was 1.8 µM (≈ 0.701 µg/mL). Besides, the figures for the concentration in the data set on Brain [15], in the data set on Brain [16] and in the data set on Brain [17] were 0.0099 µM, 0.037 µM and 0.14 µM, respectively. For the same compound, in the data set on Rattus norvegicus [18], the minimal effective dose stood at 0.3 mg/kg.
